Measurements as given in ChEMBL document CHEMBL4138126, “Synthesis, antiproliferative, anti-tubulin activity, and docking study of new 1,2,4-triazoles as potential combretastatin analogues” (Eur J Med Chem, 2017).

Legend:
DU-145 = assay: Growth inhibition of human DU145 cells assessed as cell growth at 10 uM after 48 hrs by sulforhodamine B assay; assay type: functional; conditions: DU-145, 48 h, read-out: Activity
Outline: (§1)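 NCI 60-cell-line panel screen (nine cancer types). Compounds added at single concentration 10^-5 M, cultures incubated 48 h; growth inhibition percentages reported.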

UACC-62 = assay: Growth inhibition of human UACC62 cells assessed as cell growth at 10 uM after 48 hrs by sulforhodamine B assay; assay type: functional; conditions: UACC-62, 48 h, read-out: Activity
Outline: (§2)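 NCI 60-cell-line panel from nine tumour types (leukaemia, lung, colon, CNS, melanoma, ovarian, renal, prostate, breast). Each compound was added at one single concentration, and cultures were incubated for 48 h. Results are reported as percent growth inhibition.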

HCC 2998 = assay: Growth inhibition of human HCC2998 cells assessed as cell growth at 10 uM after 48 hrs by sulforhodamine B assay; assay type: functional; conditions: HCC 2998, 48 h, read-out: Activity; outline: as §1
CCRF-CEM = assay: Growth inhibition of human CCRF-CEM cells assessed as cell growth at 10 uM after 48 hrs by sulforhodamine B assay; assay type: functional; conditions: read-out: Activity; outline: as §1
NCI-H226 = assay: Growth inhibition of human NCI-H226 cells assessed as cell growth at 10 uM after 48 hrs by sulforhodamine B assay; assay type: functional; conditions: NCI-H226, 48 h, read-out: Activity; outline: as §1
RPMI-8226 = assay: Growth inhibition of human RPMI8226 cells assessed as cell growth at 10 uM after 48 hrs by sulforhodamine B assay; assay type: functional; conditions: RPMI-8226, 48 h, read-out: Activity; outline: as §1
RXF 393 = assay: Growth inhibition of human RXF393 cells assessed as cell growth at 10 uM after 48 hrs by sulforhodamine B assay; assay type: functional; conditions: RXF 393, 48 h, read-out: Activity; outline: as §1
SN12C = assay: Growth inhibition of human SN12C cells assessed as cell growth at 10 uM after 48 hrs by sulforhodamine B assay; assay type: functional; conditions: read-out: Activity; outline: as §2
Malme-3M = assay: Growth inhibition of human MALME-3M cells assessed as cell growth at 10 uM after 48 hrs by sulforhodamine B assay; assay type: functional; conditions: read-out: Activity; outline: as §1
NCI-H322M = assay: Growth inhibition of human NCI-H322M cells assessed as cell growth at 10 uM after 48 hrs by sulforhodamine B assay; assay type: functional; conditions: read-out: Activity; outline: as §1
MDA-MB-468 = assay: Growth inhibition of human MDA-MB-468 cells assessed as cell growth at 10 uM after 48 hrs by sulforhodamine B assay; assay type: functional; conditions: MDA-MB-468, 48 h, read-out: Activity; outline: as §1
SNB-19 = assay: Growth inhibition of human SNB19 cells assessed as cell growth at 10 uM after 48 hrs by sulforhodamine B assay; assay type: functional; conditions: SNB-19, 48 h, read-out: Activity; outline: as §2
HCT-15 = assay: Growth inhibition of human HCT15 cells assessed as cell growth at 10 uM after 48 hrs by sulforhodamine B assay; assay type: functional; conditions: HCT-15, 48 h, read-out: Activity; outline: as §1
K562 = assay: Growth inhibition of human K562 cells assessed as cell growth at 10 uM after 48 hrs by sulforhodamine B assay; assay type: functional; conditions: K562, 48 h, read-out: Activity; outline: as §1
HT-29 = assay: Growth inhibition of human HT-29 cells assessed as cell growth at 10 uM after 48 hrs by sulforhodamine B assay; assay type: functional; conditions: HT-29, 48 h, read-out: Activity; outline: as §1
LOX IMVI = assay: Growth inhibition of human LOXIMVI cells assessed as cell growth at 10 uM after 48 hrs by sulforhodamine B assay; assay type: functional; conditions: read-out: Activity; outline: as §1
OVCAR-3 = assay: Growth inhibition of human OVCAR3 cells assessed as cell growth at 10 uM after 48 hrs by sulforhodamine B assay; assay type: functional; conditions: OVCAR-3, 48 h, read-out: Activity; outline: as §1
MOLT-4 = assay: Growth inhibition of human MOLT4 cells assessed as cell growth at 10 uM after 48 hrs by sulforhodamine B assay; assay type: functional; conditions: MOLT-4, 48 h, read-out: Activity; outline: as §1
SK-MEL-28 = assay: Growth inhibition of human SK-MEL-28 cells assessed as cell growth at 10 uM after 48 hrs by sulforhodamine B assay; assay type: functional; conditions: SK-MEL-28, 48 h, read-out: Activity; outline: as §1
SF-268 = assay: Growth inhibition of human SF268 cells assessed as cell growth at 10 uM after 48 hrs by sulforhodamine B assay; assay type: functional; conditions: SF-268, 48 h, read-out: Activity; outline: as §1
SK-MEL-5 = assay: Growth inhibition of human SK-MEL-5 cells assessed as cell growth at 10 uM after 48 hrs by sulforhodamine B assay; assay type: functional; conditions: SK-MEL-5, 48 h, read-out: Activity; outline: as §1
ACHN = assay: Growth inhibition of human ACHN cells assessed as cell growth at 10 uM after 48 hrs by sulforhodamine B assay; assay type: functional; conditions: read-out: Activity; outline: as §1
HepG2 = assay: Cytotoxicity in human HepG2 cells assessed as reduction in cell viability incubated for 48 hrs by MTT assay; assay type: functional, cell-based; conditions: HepG2, 48 h
Outline: (§3)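 HepG2 and HL60 (ATCC) grown in DMEM with 10% FBS, 2 mM L-glutamine, penicillin/streptomycin, amphotericin B at 37 °C, 5% CO2. Samples dissolved in DMSO, diluted thousandfold in assay. Cells seeded in serum-free medium, treated with serial concentrations 48 h; MTT 4 h, formazan dissolved in acidified isopropanol, A570. Triplicates averaged; viability relative to untreated/vehicle control.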

U-251 = assay: Growth inhibition of human U251 cells assessed as cell growth at 10 uM after 48 hrs by sulforhodamine B assay; assay type: functional; conditions: U-251, 48 h, read-out: Activity; outline: as §2
KM12 = assay: Growth inhibition of human KM12 cells assessed as cell growth at 10 uM after 48 hrs by sulforhodamine B assay; assay type: functional; conditions: KM12, 48 h, read-out: Activity; outline: as §1
EKVX = assay: Growth inhibition of human EKVX cells assessed as cell growth at 10 uM after 48 hrs by sulforhodamine B assay; assay type: functional; conditions: read-out: Activity; outline: as §1
HL-60 = assay: Cytotoxicity in human HL60 cells assessed as reduction in cell viability incubated for 48 hrs by MTT assay; assay type: functional, cell-based; conditions: HL-60, 48 h; outline: as §3
UACC-257 = assay: Growth inhibition of human UACC257 cells assessed as cell growth at 10 uM after 48 hrs by sulforhodamine B assay; assay type: functional; conditions: UACC-257, 48 h, read-out: Activity; outline: as §2
CAKI-1 = assay: Growth inhibition of human CAKI-1 cells assessed as cell growth at 10 uM after 48 hrs by sulforhodamine B assay; assay type: functional; conditions: CAKI-1, 48 h, read-out: Activity; outline: as §1

## COc1cccc(-n2nc(C(=O)NCc3ccccc3OC)nc2-c2cc(OC)c(OC)c(OC)c2)c1
DU-145
  growth at 10 µM: 106%
UACC-62
  growth at 10 µM: 97.4%
HCC 2998
  growth at 10 µM: 92.1%
CCRF-CEM
  growth at 10 µM: 107%
NCI-H226
  growth at 10 µM: 96.8%
RPMI-8226
  growth at 10 µM: 100%
RXF 393
  growth at 10 µM: 107%
SN12C
  growth at 10 µM: 94.8%
Malme-3M
  growth at 10 µM: 99.7%
NCI-H322M
  growth at 10 µM: 94.3%
MDA-MB-468
  growth at 10 µM: 99.9%
SNB-19
  growth at 10 µM: 100%
HCT-15
  growth at 10 µM: 96.8%
K562
  growth at 10 µM: 122%
HT-29
  growth at 10 µM: 81.3%
LOX IMVI
  growth at 10 µM: 95.9%
OVCAR-3
  growth at 10 µM: 101%
MOLT-4
  growth at 10 µM: 103%
SK-MEL-28
  growth at 10 µM: 115%
SF-268
  growth at 10 µM: 95.5%
SK-MEL-5
  growth at 10 µM: 107%
ACHN
  growth at 10 µM: 106%
HepG2
  IC50: 1.67 µM
U-251
  growth at 10 µM: 97.1%
KM12
  growth at 10 µM: 95.6%
EKVX
  growth at 10 µM: 91.1%
HL-60
  IC50: > 100 µM

## CCOc1ccc(-n2nc(C(=O)Nc3ccc(OC)c(O)c3)nc2-c2cc(OC)c(OC)c(OC)c2)cc1
DU-145
  growth at 10 µM: 98.5%
UACC-257
  growth at 10 µM: 90.8%
CCRF-CEM
  growth at 10 µM: 89.5%
NCI-H226
  growth at 10 µM: 96.5%
RPMI-8226
  growth at 10 µM: 67.7%
RXF 393
  growth at 10 µM: 112%
CAKI-1
  growth at 10 µM: 86.1%
Malme-3M
  growth at 10 µM: 114%
NCI-H322M
  growth at 10 µM: 84.7%
MDA-MB-468
  growth at 10 µM: 101%
SNB-19
  growth at 10 µM: 91.8%
HCT-15
  growth at 10 µM: 97.2%
HT-29
  growth at 10 µM: 99.2%
LOX IMVI
  growth at 10 µM: 90.6%
OVCAR-3
  growth at 10 µM: 97.8%
MOLT-4
  growth at 10 µM: 74.9%
SF-268
  growth at 10 µM: 94.1%
ACHN
  growth at 10 µM: 91.5%
HepG2
  IC50: 13.7 µM
U-251
  growth at 10 µM: 93.2%
KM12
  growth at 10 µM: 92.8%
EKVX
  growth at 10 µM: 95.7%
HL-60
  IC50: > 100 µM

## CCOc1ccc(-n2nc(C(=O)Nc3ccc(F)c(F)c3)nc2-c2cc(OC)c(OC)c(OC)c2)cc1
DU-145
  growth at 10 µM: 80%
UACC-257
  growth at 10 µM: 89.4%
CCRF-CEM
  growth at 10 µM: 44.1%
NCI-H226
  growth at 10 µM: 69.1%
RPMI-8226
  growth at 10 µM: 12.3%
RXF 393
  growth at 10 µM: 84.6%
CAKI-1
  growth at 10 µM: 68.5%
Malme-3M
  growth at 10 µM: 86.7%
NCI-H322M
  growth at 10 µM: 73%
MDA-MB-468
  growth at 10 µM: 98.6%
SNB-19
  growth at 10 µM: 86.8%
HCT-15
  growth at 10 µM: 63.8%
HT-29
  growth at 10 µM: 74.6%
LOX IMVI
  growth at 10 µM: 66.4%
OVCAR-3
  growth at 10 µM: 61%
MOLT-4
  growth at 10 µM: 50%
SF-268
  growth at 10 µM: 84.9%
ACHN
  growth at 10 µM: 64.5%
HepG2
  IC50: 31.8 µM
U-251
  growth at 10 µM: 70.3%
KM12
  growth at 10 µM: 56.7%
EKVX
  growth at 10 µM: 76.5%
HL-60
  IC50: 17.1 µM

## CCOc1ccc(-n2nc(C(=O)Nc3cc(F)cc(F)c3)nc2-c2cc(OC)c(OC)c(OC)c2)cc1
DU-145
  growth at 10 µM: 98.2%
UACC-257
  growth at 10 µM: 90.4%
CCRF-CEM
  growth at 10 µM: 84.1%
NCI-H226
  growth at 10 µM: 77.2%
RPMI-8226
  growth at 10 µM: 69.4%
RXF 393
  growth at 10 µM: 88.2%
CAKI-1
  growth at 10 µM: 68.8%
Malme-3M
  growth at 10 µM: 97.5%
NCI-H322M
  growth at 10 µM: 85.3%
MDA-MB-468
  growth at 10 µM: 77%
SNB-19
  growth at 10 µM: 73.3%
HCT-15
  growth at 10 µM: 77.9%
HT-29
  growth at 10 µM: 89%
LOX IMVI
  growth at 10 µM: 86.6%
OVCAR-3
  growth at 10 µM: 93.6%
MOLT-4
  growth at 10 µM: 63.9%
SF-268
  growth at 10 µM: 88.9%
ACHN
  growth at 10 µM: 82.7%
HepG2
  IC50: 36.5 µM
U-251
  growth at 10 µM: 82%
KM12
  growth at 10 µM: 85.9%
EKVX
  growth at 10 µM: 85.8%
HL-60
  IC50: > 100 µM
